A selection: hits, their analogues and other compounds. The true share with any hit is near 4.3%.
CR mimetic SO: yeast age-related superoxide inhibition as caloric restriction mimetic | superoxide response (% of plate mean), % at 10 µM | S. cerevisiae aged cells, superoxide DHE fluorescence; hits give low values | hit rate 0.18% among 330,000;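 active means superoxide response under a set limit, about three screen SD below normal, cut at about 65% in these data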;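 further: yeast aged for seven days with compound at 30 °C before DHE staining; 100% = average MFI of all compound-treated wells on the plate with controls excluded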
AHR act: activates the human aryl hydrocarbon receptor | AHR-responsive luciferase reporter cells, luminescence | activation, % at 5 µM | hit rate 2.5% among 320,000 | AID 2796; in the data active means activation above about 47%;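 further: 0% = vehicle wells and 100% = reference agonist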
Lipid droplet: modulators of hepatic lipid droplet formation | AML12 mouse hepatocytes, oleate lipid droplets, BODIPY imaging | inhibition, % at 6.5 µM | hit rate 0.4% among 240,000 | AID 1656;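 active means lipid droplet intensity inhibited by at least 50%, with more than 500 cells counted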
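Material – AML12 mouse liver cells · Also added – oleate loading, 100 µM · Compound dosing – 6.5 µM single-point dosing · Times – overnight treatment with compound plus oleate · Measured by – fluorescence imaging, 20x objective, two fields per well · Read-out – percent inhibition of filter-corrected integrated lipid droplet intensity per well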
SR-BI HDL uptake: inhibitors of mouse SR-BI mediated HDL lipid uptake; hit rate 0.96% among 320,000; Q61009; ldlA[mSR-BI] CHO cells, DiI-HDL uptake fluorescence, 3 h; inhibition, % at 12.5 µM;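 active means mean replicate inhibition of at least 70% and a set share of replicates each scoring 70 or more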;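 further: 0% = median of neutral control wells and 100% = median of positive control wells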
Target sequence (Q61009 whole entry, looked up): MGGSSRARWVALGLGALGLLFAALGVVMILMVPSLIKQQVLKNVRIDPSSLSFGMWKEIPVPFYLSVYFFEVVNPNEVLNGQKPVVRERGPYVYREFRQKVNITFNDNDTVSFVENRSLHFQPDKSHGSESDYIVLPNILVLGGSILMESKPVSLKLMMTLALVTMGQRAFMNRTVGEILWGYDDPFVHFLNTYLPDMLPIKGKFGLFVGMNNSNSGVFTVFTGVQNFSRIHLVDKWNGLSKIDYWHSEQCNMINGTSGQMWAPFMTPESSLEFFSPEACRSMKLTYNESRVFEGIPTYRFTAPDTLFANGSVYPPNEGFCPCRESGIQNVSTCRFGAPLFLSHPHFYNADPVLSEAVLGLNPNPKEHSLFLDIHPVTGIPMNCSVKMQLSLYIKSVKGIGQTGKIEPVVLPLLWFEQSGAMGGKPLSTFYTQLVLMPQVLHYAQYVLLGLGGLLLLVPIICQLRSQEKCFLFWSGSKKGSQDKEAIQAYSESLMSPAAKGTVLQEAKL
SR-BI uptake up: SR-BI HDL lipid transfer activation; AID 504775; CHO ldlA[mSR-BI] cells, DiI-HDL uptake fluorescence, 3 h; 100 = double the neutral-control signal; hit rate 0.096% among 320,000; activation, % at 12.5 µM;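 active means mean replicate activation of at least 60% and every replicate at or above 60%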;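 further: 0% = median plate neutral-control signal and 100% = twice that signal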
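Material: SR-BI-overexpressing, LDLR-lacking CHO cells; schedule: compound exposure 3 h, 37 °C; reagent: DiI-labelled HDL at 10 µg/mL final; technique: bottom-read fluorescence, 550/595 nm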
SMARCA2 activ: increases SMARCA2 function in MMTV reporter cells; MG213 cells, MMTV-luciferase reporter, dexamethasone, overnight; activation, % at 9.1 µM; hit rate 1% among 370,000; in the data active means activation above about 7.8%;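 further: 0% = vehicle wells and 100% = reference activator wells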
SMARCA2 act conf: confirmation of SMARCA2 (BRM) function activators; shares compounds with SMARCA2 activ; MG213 cells, MMTV-luciferase with dexamethasone, luminescence, overnight; MG213 cells expressing E1A, Rb sequestered; DMSO wells 0%, reference activator 100%; activation, % at 9.1 µM; hit rate 30% among 3,500; AID 652260;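 active means activation above its plate's cutoff, the mean activation of tested wells plus 3 SD, cut at about 7.9% in these data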
VP16 Luc act: counter-screen for SMARCA2 activators: GAL4-VP16 luciferase reporter activation | shares compounds with SMARCA2 activ | HEK293 GAL4-VP16 pG5luc reporter, luciferase luminescence; scaled: DMSO wells 0%, SAHA wells 100% | activation, % at 9.1 µM | hit rate 41% among 3,500 | AID 686939;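 active means activation above the solvent-only control well mean plus 3 SD, averaged across control plates, cut at about 5.2% in these data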
Numbers without * were called inactive.

Cc1ccn2c(c1)nc(=S)n2C(=O)c1ccccc1 was read as CR mimetic SO 113.7, AHR act 26.6, Lipid droplet 13.4, SR-BI HDL uptake -12.5, SR-BI uptake up 12.5 and SMARCA2 activ 4.7.
Screening CC(C)N1Cc2nnn(Cc3ccccc3)c2-c2ccccc2S1(=O)=O returned SMARCA2 activ 7.2.
For Cc1cc(C)c2c(N)c3cccc(C)c3nc2n1 the results were CR mimetic SO 97.8, AHR act 68.8*, Lipid droplet -185.0, SR-BI HDL uptake 16.5, SR-BI uptake up -16.5, SMARCA2 activ 27.7*, SMARCA2 act conf 347.4* and VP16 Luc act 6.1*.
For COc1ccc(C(=O)CN2Cc3ccccc3C2=N)cc1 the results were CR mimetic SO 95.1, AHR act 25.4, Lipid droplet 4.2, SR-BI HDL uptake 6.8, SR-BI uptake up -6.8, SMARCA2 activ 12.2*, SMARCA2 act conf 8.3* and VP16 Luc act 6.1*.
For COC(=O)[C@]12C[C@H](CC(=O)NCc3ccc(OC)c(OC)c3)C(=O)N(Cc3cccc4ccccc34)C1=C[C@H](COCc1ccccc1)O[C@@H]2C the results were SMARCA2 activ -5.2.
Cn1c(CNC(=O)C2CCCCC2)cc2ccccc21 was read as CR mimetic SO 110.4, AHR act 3.2, Lipid droplet 37.7, SR-BI HDL uptake 4.7, SR-BI uptake up -4.7, SMARCA2 activ 8.2*, SMARCA2 act conf -1.2 and VP16 Luc act -0.3.
COC(=O)c1cn(-c2ccc(-c3noc4c3C(=O)N(CC(=O)N3CCOCC3)CC4)cc2)nn1 was read as SMARCA2 activ 2.8.
Screening CCOC(=O)[C@]12CCCC3=C1N(CCC3)C(=O)[C@@H](CC(=O)N1CCOCC1)C2 returned SMARCA2 activ 0.1.
COc1ccc(CNCCC2(Cc3ccccc3)CC(C)N(C)CC2C)cc1OC (stereo unspecified) was read as CR mimetic SO 105.8, AHR act 1.1, Lipid droplet -20.3, SR-BI HDL uptake -26.9, SR-BI uptake up 26.9, SMARCA2 activ 8.3*, SMARCA2 act conf 5.3 and VP16 Luc act 2.4.
`COc1cccc(COc2ncnc3sccc23)c1` gave CR mimetic SO 92.0, AHR act 0.3, Lipid droplet 7.5, SR-BI HDL uptake -15.7, SR-BI uptake up 15.7 and SMARCA2 activ -2.2.
`COCCNC(=S)Nc1ccc(N2CCOCC2)c(S(=O)(=O)Nc2ccccc2OC)c1` gave CR mimetic SO 92.7, AHR act 3.4, SR-BI HDL uptake 17.1, SR-BI uptake up -17.1, SMARCA2 activ 15.9*, SMARCA2 act conf 6.5 and VP16 Luc act -0.8.
For Cc1cc(N2CCNC[C@@H]2C)ccc1N1CCN(Cc2ccccc2)[C@H](C)C1 the results were SMARCA2 activ 5.0.
`Cc1cc(C)nc(S/C=C/C(=O)c2ccccc2F)n1` gave CR mimetic SO 101.0, AHR act -2.5, Lipid droplet -16.2, SR-BI HDL uptake -3.8, SR-BI uptake up 3.8, SMARCA2 activ 14.1*, SMARCA2 act conf -13.1 and VP16 Luc act 2.4.
CCN1CCN(CCOc2cccc(Oc3ccccc3)c2)CC1 was read as CR mimetic SO 88.9, AHR act 1.6, Lipid droplet 2.3, SR-BI HDL uptake -16.3, SR-BI uptake up 16.3, SMARCA2 activ 8.0*, SMARCA2 act conf -3.0 and VP16 Luc act 0.7.
COc1ccc(C(=O)CSc2nnc(-c3cccnc3)n2-c2ccc(C)cc2)cc1 was read as SMARCA2 activ -2.5.
`Cc1ccc(-n2c(SCC(=O)Nc3ccccc3-c3ccccc3)nnc2-c2ccccc2)cc1` gave SMARCA2 activ -4.0.
Screening Cc1ccc2nc(NC(=O)COC(=O)c3ccco3)sc2c1 returned CR mimetic SO 92.0, AHR act 18.1, Lipid droplet -8.9, SR-BI HDL uptake -20.9, SR-BI uptake up 20.9, SMARCA2 activ 9.8*, SMARCA2 act conf 7.6 and VP16 Luc act 1.9.
Screening CN(C(=O)c1cc2sccc2n1C)C1CCCCC1 returned CR mimetic SO 123.3, AHR act 2.7, Lipid droplet -18.2, SR-BI HDL uptake 6.5, SR-BI uptake up -6.5, SMARCA2 activ 8.9*, SMARCA2 act conf 1.6 and VP16 Luc act 7.5*.
`Cc1ccc(NC(=O)Nc2cnccn2)cc1` gave CR mimetic SO 97.1, AHR act 11.4, Lipid droplet 0.4, SR-BI HDL uptake -8.4, SR-BI uptake up 8.4, SMARCA2 activ 10.0*, SMARCA2 act conf 4.2 and VP16 Luc act 3.7.
For Cc1ccc(OCCC(=O)OCC(=O)NCc2ccccc2)cc1 the results were CR mimetic SO 102.8, AHR act 3.1, SR-BI HDL uptake -19.1, SR-BI uptake up 19.1 and SMARCA2 activ -1.5.
Screening O=C(N/N=C/c1ccc(OC(=O)c2ccccc2)cc1)c1cccc(O)c1 returned CR mimetic SO 102.0, AHR act 2.8, Lipid droplet 14.5, SR-BI HDL uptake 13.8, SR-BI uptake up -13.8, SMARCA2 activ 10.0*, SMARCA2 act conf 4.4 and VP16 Luc act 0.2.
O=C(Nc1ccccc1F)N1CCc2ccccc2C1 was read as CR mimetic SO 96.5, Lipid droplet -7.4, SR-BI HDL uptake -16.9, SR-BI uptake up 17.0, SMARCA2 activ 10.4*, SMARCA2 act conf 2.0 and VP16 Luc act 8.0*.
Screening CCCCOc1ccc(C(=O)NCCc2ccccc2)cc1 returned CR mimetic SO 106.5, AHR act 5.8, Lipid droplet -6.2, SR-BI HDL uptake -8.5, SR-BI uptake up 8.5, SMARCA2 activ 8.4*, SMARCA2 act conf 7.7 and VP16 Luc act 12.6*.
For COc1cc2sc3cc(NCc4ccc(C)o4)ccc3c(=O)c2cc1OC the results were CR mimetic SO 120.3, AHR act 9.0, SR-BI HDL uptake 80.0*, SR-BI uptake up -80.0, SMARCA2 activ 8.7*, SMARCA2 act conf 8.9* and VP16 Luc act 9.3*.
For C/C(=N\NC(=O)c1cccc(C)c1)c1cccc(NC(=O)c2ccco2)c1 the results were CR mimetic SO 86.1, AHR act 1.7, SR-BI HDL uptake 11.5, SR-BI uptake up -11.5, SMARCA2 activ 10.6*, SMARCA2 act conf 2.7 and VP16 Luc act 1.0.
